According to PMC3018560 (Antiviral research, 2010):

Legend:
[1] = mouse; ref Alonzi et al., 2008; cited from earlier work
HIV = details: anti-HIV agent, patients; ref Fischl et al., 1994; cited from earlier work
[2] = test system: DENV (serotype 2, TSV01 strain); experiment: Dengue viremia model in AG129 mouse, plasma virus titer by plaque assay; assay type: in vivo; details: AG129 mice
Outline: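 AG129 mice (lacking type I and type II interferon receptors), 7 to 8 weeks old, 6 per dosing group, challenged i.p. with 5×10^6 pfu/mouse. Ribavirin dosed once daily and imino sugars twice daily at 12 hr intervals for 3 consecutive days post-infection; PBS to controls. Plasma virus titer by plaque assay on blood drawn day 3. Reported as average and standard deviation; student t test versus PBS control.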

[3] = human; ref Lindahl et al., 2005; cited from earlier work

| Structure (SMILES) | T1/2 [1] | Antiviral efficacy in phase II clinical trial (HIV) | Effect on viremia of dose increase ([2]; ribavirin dose raised from 40mg/kg to 80mg/kg) | Effect on viremia ([2]; ribavirin oral 40mg/kg once daily alone, 3 days (Fig. 5A)) | Systematic concentration [3] |
| --- | --- | --- | --- | --- | --- |
| CCCCN1C[C@H](O)[C@@H](O)[C@H](O)[C@H]1CO [NBDNJ] | 1.34 h | did not demonstrate any antiviral efficacy |  |  |  |
| NC(=O)c1ncn([C@@H]2O[C@H](CO)[C@@H](O)[C@H]2O)n1 [ribavirin] |  |  | did not improve its antiviral effect | did not reduce viremia | ~ 15 μM |
